# Measured values taken from PubChem BioAssay AID743214 (The Scripps Research Institute Molecular Screening Center, 2013).
# About 10 (0.5%) of roughly 2,100 compounds were called active. Not all results are given here. A number with no mark means an inactive call.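 The calls were made as follows: active = mean triplicate inhibition above the solvent-only control wells' mean plus 3 SD (cut at about 12% in these data); inactive = the rest.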
# Target: Disintegrin and metalloproteinase domain-containing protein 17 (Homo sapiens) (UniProt P78536)
# Sequence (P78536 215-824 limits assumed): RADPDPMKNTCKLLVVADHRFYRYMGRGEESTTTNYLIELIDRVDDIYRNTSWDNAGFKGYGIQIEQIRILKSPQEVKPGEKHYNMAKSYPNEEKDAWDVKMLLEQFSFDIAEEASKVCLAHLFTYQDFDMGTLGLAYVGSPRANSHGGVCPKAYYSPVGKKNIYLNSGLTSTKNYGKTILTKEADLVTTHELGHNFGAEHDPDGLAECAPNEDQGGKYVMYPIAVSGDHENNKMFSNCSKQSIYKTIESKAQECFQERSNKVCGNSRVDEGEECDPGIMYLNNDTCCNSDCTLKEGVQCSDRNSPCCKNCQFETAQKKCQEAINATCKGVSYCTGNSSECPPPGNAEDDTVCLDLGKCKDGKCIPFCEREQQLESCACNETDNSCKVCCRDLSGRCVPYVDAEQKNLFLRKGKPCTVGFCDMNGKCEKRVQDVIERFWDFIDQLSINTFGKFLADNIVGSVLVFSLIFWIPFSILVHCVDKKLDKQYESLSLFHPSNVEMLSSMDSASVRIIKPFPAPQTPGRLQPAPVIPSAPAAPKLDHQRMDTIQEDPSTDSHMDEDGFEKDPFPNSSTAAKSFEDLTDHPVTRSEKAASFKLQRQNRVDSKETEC
# Experiment: ADAM17 inhibitors, counter-screen for ADAM10 exosite inhibitor project, biochemical, QFRET, high throughput (AID 743214);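 also: 0% = DMSO wells and 100% = marimastat wells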
# Conditions: ADAM17 QFRET peptide cleavage, EDANS fluorescence; at 6.95 µM; active compounds read high
# Method in brief: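 Read-out: percent inhibition scaled between DMSO and 1 µM marimastat wells; System: ADAM17 enzyme, quenched-FRET peptide cleavage; Quantity: ADAM17 added as 2X stock of 20 nM; Also added: DM2 peptide substrate; Incubation: 30 min compound–enzyme preincubation, then 3 h reaction, both 25 °C; Technique: fluorescence at ex 359 / em 460 nm.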
row,SMILES,inhibition [%]
1,Cn1c(CNc2nc(-c3ccccc3)cs2)nnc1SCC(=O)c1ccccc1,0.06
2,COc1ccc(C(CCN(Cc2ccc(OC)c(OC)c2)C(=O)CCl)c2ccccc2)cc1 (stereo unspecified),1.03
3,CCOc1cc(/C=N/NC(=O)c2cc(-c3ccccc3)nc3ccccc23)ccc1O,4.94
4,O=C(CSC1=NCCS1)Nc1nc(-c2ccccc2)cs1,0.66
5,COc1ccc(OCCCn2cccc2/C=C2/C(=N)N3OC(C)=CC3=NC2=O)cc1,0.03
6,Cc1ccc(/C=N/NC(=O)CSc2nc3ccccc3o2)cc1,0.11
7,COc1cc(/C=C2/SC(=S)N(Cc3ccccc3)C2=O)cc(OC)c1O,3.03
8,CN(C)S(=O)(=O)c1cccc(NC(=O)COC(=O)C2(c3ccccc3F)CCCC2)c1,0.96
9,N/C(Cc1ccc([N+](=O)[O-])cc1)=N\OC(=O)COc1ccc2ccccc2c1,1.74
10,O=C1NC(Nc2nc3ccccc3s2)(C(F)(F)F)C(=O)N1C1CCCCC1 (stereo unspecified),0.94
11,COc1cc(C2CC(=O)N3CN(Cc4ccccc4)CSC3=C2C#N)ccc1OCc1ccccc1 (stereo unspecified),2.1
12,O=C(OCc1ccc(-c2ccccc2)cc1)c1cccc(O)c1,4.02
13,COC(=O)[C@@]12C[C@@H](CC(=O)NCCCCc3ccccc3)C(=O)N(CCc3ccc(OC)c(OC)c3)C1=CCC(C)(C)C2,0.87
14,COc1cc(Cl)c(S(=O)(=O)N2CCN(Cc3ccc4c(c3)OCO4)CC2)cc1Cl,1.24
15,CCOc1ccc(Nc2oc(Cc3ccccc3)nc2C#N)cc1,1.58
16,CCOc1ccc(Br)cc1S(=O)(=O)Nc1ccc(C(=O)OC(C)C(=O)N(C)c2ccccc2)cc1 (stereo unspecified),2.71
17,C=CCC[C@@H](Cc1ccc(F)cc1)C(=O)O[C@H](CNC(=O)[C@H](CC=C)CC(=O)N(CCO)Cc1ccccc1)c1ccccc1,3.84
18,O=C(Cc1ccc(Cl)c(Cl)c1)Nc1ccc(SC(F)F)cc1,2.25
19,CC(C)(C)c1ccc(S(=O)(=O)NCC2CCN(C(=O)C(=O)c3cc4ccccc4o3)CC2)cc1,1.76
20,COc1ccc(Cl)cc1NC(=O)COC(=O)C(CC(C)C)N1C(=O)C2CC=CCC2C1=O (stereo unspecified),0.79
21,CC(C)(C)c1ccc(C(=O)Nc2cc(Cl)c(Br)cc2C(=O)O)cc1,0.16
22,CCCCCc1c(-c2ccc(OC)c(OC)c2)ncn1CCc1ccccc1OC,1.69
23,Cc1ccc(NS(=O)(=O)c2ccc(C)c(NC(=O)COc3ccc4ccccc4c3)c2)c(C)c1,4.43
24,COc1ccc(NS(=O)(=O)c2ccc(C)c(C(=O)NNC(=O)c3csc(N4CCOCC4)n3)c2)cc1,1.55

row,SMILES,inhibition [%]
1,O=C(COC(=O)CCCSc1nc2ccccc2[nH]1)Nc1ccc(Oc2ccccc2)cc1,3.79
2,Cc1cccc(CCNS(=O)(=O)c2ccc(S(=O)(=O)NC3CCCC3)cc2)c1,-0.14
3,O=C(CSCc1ccc(Br)cc1)Nc1ccc(S(=O)(=O)N2CCCCCC2)cc1,3.71
4,O=Cc1cn(CCOc2ccc(F)cc2)c2ccccc12,-0.11
5,O=C(Nc1cccc(S(=O)(=O)Nc2ccc(Cl)cc2)c1)c1ccc2c(c1)OCCO2,2.96
6,COc1cccc(NC(=O)CN2CCN(c3nc(-c4cccc(OC)c4)cs3)CC2)c1,2.32
7,Cc1ccc(NC(=O)c2nc[nH]c2C(=O)N[C@@H](CCCCNC(=O)OC(C)(C)C)C(=O)OC(C)(C)C)cc1,3.32
8,S=c1[nH]cc(-c2ccc(Cl)cc2)n1-c1ccccc1,0.72
9,CCC1(C)Cc2c(sc3nnn(CC(=O)Nc4ccc(Cl)cc4)c(=O)c23)CO1 (stereo unspecified),1.24
10,CC(C)(C)N1C(=O)[C@H]2[C@@H](c3ccc(Br)cc3)N3C(=O)N(c4cccc(Cl)c4)C(=O)[C@@]3(C)[C@H]2C1=O,0.76
11,Cc1ccc(S(=O)(=O)N(CC(=O)Nc2cccnc2)c2ccc(Br)cc2)cc1,0.35
12,O=C(NCCc1ccc(Cl)cc1Cl)c1cc([N+](=O)[O-])c[nH]c1=O,0.13
13,O=S(=O)(c1cccc(S(=O)(=O)N2CCC(n3nnc4ccccc43)CC2)c1)N1CCCCC1,0.16
14,C#CCN(C[C@H]1[C@H](OC(=O)NC2CCCC2)[C@H](OC(=O)NC2CCCC2)C[C@H]2C(=O)N(c3ccccc3)C(=O)[C@@H]12)S(=O)(=O)c1ccc(C)cc1,1.32
15,COc1ccc([C@@H]2[C@@H]3C(=O)N(C(C)(C)C)C(=O)[C@@H]3[C@]3(Cc4ccccc4)C(=O)N(c4cccc(Br)c4)C(=O)N23)cc1,2.34
16,O=C(CC(O)(C(F)(F)F)C(F)(F)F)Nc1ccc(Cl)c(Cl)c1,1.21
17,O=S(=O)(c1ccccc1)N(Cc1cccc(F)c1)c1ccccc1,0.96
18,C=C(C)COc1ccc(-c2n[nH]c(C)c2-c2ccccc2)c(O)c1,3.15
19,COc1ccc(C(N)c2csc(NC(=O)Nc3cccc(C(F)(F)F)c3)n2)cc1 (stereo unspecified),1.65
20,COC(=O)C1NN=C(C(=O)c2ccc(Br)cc2)C1c1cccc(Br)c1 (stereo unspecified),1.16
21,CCC(C(=O)OCC(=O)Nc1ccccc1-c1ccccc1)c1ccccc1 (stereo unspecified),1.36
22,COc1cccc(C2CC(c3ccccc3)=NN2S(=O)(=O)c2ccccc2)c1OC (stereo unspecified),1.14
23,Cc1ccc(S(=O)(=O)N2CCN(C(=O)COC(=O)c3c(C)cc(C)cc3C)CC2)c(C)c1,1.25
24,CC(N=Cc1nc(-c2ccccc2)oc1O)c1ccccc1 (stereo unspecified),1.57

row,SMILES,inhibition [%]
1,Cc1cccc(C2c3[nH]c4ccccc4c3CCN2C(=O)c2cc(-c3cccn3C)n[nH]2)n1 (stereo unspecified),2.55
2,COc1ccc([C@H]2CC(=O)C=C(c3ccc(OC(F)(F)F)cc3)C2)cc1OC,0.8
3,O=C(CC1SC(=Nc2ccccc2)N(Cc2ccccn2)C1=O)Nc1cccc(Cl)c1 (stereo unspecified),2.48
4,COc1cc(/C=N/O)cc(Br)c1OS(=O)(=O)c1ccc(C)cc1,0.97
5,CC(C)C(=O)Nc1cccc(NC(=S)NC(=O)C(c2ccccc2)c2ccccc2)c1,3.08
6,CC(C)(C)OC(=O)N1CCC(NC(=O)c2[nH]cnc2C(=O)N[C@@H](Cc2ccccc2)C(=O)OCc2ccccc2)CC1,3.26
7,CCOc1ccc(N2C(=O)CC(N(CCc3ccc(OC)c(OC)c3)C(=S)Nc3ccccc3)C2=O)cc1 (stereo unspecified),0.25
8,CCCC(=O)n1nc(NCc2ccc(OC)cc2)nc1NCc1ccc(OC)cc1,2.02
9,O=C(/C=C/c1ccc(F)cc1)NC(=S)NNC(=O)c1cccnc1,0.5
10,COc1cccc(NC(=O)C2C(c3ccccc3)C2(Cl)Cl)c1 (stereo unspecified),1
11,CC1(C)C=Cc2c(ccc3c2OC[C@@H](c2ccc(O)cc2O)C3)O1,2.8
12,Cc1ccc(C)c(NC(=S)NNC(=O)c2csc(C)c2)c1,2.16
13,COc1ccc(S(=O)(=O)N2CCN(C(C)C(=O)Nc3ccc(C(C)C)cc3)CC2)cc1 (stereo unspecified),1.3
14,COc1ccc(C(=O)NNC(=S)NC(=O)c2ccccc2)cc1,0.42
15,O=C1[C@H]2[C@@H](c3ccc(F)cc3)N3C(=O)N(c4ccc(C(F)(F)F)cc4)C(=O)[C@@]3(Cc3ccccc3)[C@H]2C(=O)N1C1CCCCC1,2.35
16,COc1cccc(CC2(CO)CCCN(Cc3ccc(OC(F)F)cc3)C2)c1 (stereo unspecified),0.36
17,CC(C)Oc1cc(F)ccc1-c1cc(C(=O)Nc2cccc(Cl)c2)[nH]n1,2.81
18,CCOc1cc(NC(=O)c2ccccc2C(=O)O)c(OCC)cc1NC(=O)c1ccccc1F,2.06
19,Cc1csc(NC(=S)Nc2cccc(Cl)c2)n1,2.94
20,O=C(NC(Cc1c[nH]c2ccccc12)C(=O)N/N=C/c1ccc(Br)cc1)c1cccs1 (stereo unspecified),3.25
21,Cc1cc(C)cc(NS(=O)(=O)c2ccc(Oc3ncc(C(F)(F)F)cc3Cl)cc2)c1,5.19
22,Cc1ccc(N(NC(=O)C(C)(C)O)C(=O)c2ccccc2)cc1C,-0.31
23,O=C1[C@H]2[C@@H](c3ccc(C(F)(F)F)cc3)N[C@]3(CCCN(Cc4ccc(Br)cc4)C3=O)[C@H]2C(=O)N1Cc1ccccc1,2.47
24,Cc1[nH]c2ccccc2c1C(=O)COC(=O)c1c(-c2ccccc2)noc1C,2.46

row,SMILES,inhibition [%]
1,CC1(Cc2cccc(C#N)c2)C(=O)Nc2ccc(-c3cccc(C(F)(F)F)c3)cc21 (stereo unspecified),2.64
2,Cc1ccc(OCc2nnc(SC/C=C/c3ccccc3)n2Cc2ccco2)cc1,2.07
3,Cc1ccccc1-n1c(SCC(=O)Nc2cccc3ccccc23)nc(O)cc1=O,0.79
4,O=C(CNC(=O)c1ccc(Cl)cc1Cl)NCC(=O)Nc1ccccc1N1CCOCC1,-0.05
5,Cc1cnc(C(=O)OCc2c(C)cc(C(C)(C)C)cc2C)cn1,0.19
6,Cc1cc(C)cc(NC(=O)CSCc2cnn(-c3ccccc3)c2-n2cccc2)c1,1.7
7,c1ccc2c(CCN3CCNC[C@H]3Cc3cccc4ccccc34)cccc2c1,2.24
8,Cc1cc(O)ccc1-c1cc(C(=O)NCc2cc(C(F)(F)F)cc(C(F)(F)F)c2)[nH]n1,1.86
9,Cc1cc(C)cc(NC(=S)NCCc2c[nH]c3ccccc23)c1,0.79
10,COc1ccc(C2CC(c3ccccc3)=NN2C(=O)COC(=O)COc2ccccc2)cc1 (stereo unspecified),3.56
11,C=CC[C@H](CC(=O)N(CCO)Cc1ccccc1)C(=O)N[C@@H](COC(=O)[C@@H](CC=C)Cc1ccc(F)cc1)Cc1ccccc1,3.06
12,CCC(C)(C)c1ccc(Oc2ccc(NC(=O)COC(=O)C3=COCCO3)cc2)cc1,3.28
13,COc1ccc(Cl)cc1NC(=O)CN(C)C(=O)CCCc1c[nH]c2ccccc12,0.4
14,COc1ccccc1CC1(C)C(=O)Nc2ccc(OC(F)(F)F)cc21 (stereo unspecified),0.53
15,CC(C)(C)OC(=O)CNC(=O)c1[nH]cnc1C(=O)N[C@@H](Cc1ccccc1)C(=O)OCc1ccccc1,2.08
16,C=CCC[C@@H](Cc1ccc(F)cc1)C(=O)OC[C@H](Cc1c[nH]c2ccccc12)NC(=O)[C@@H](CC=C)CC(=O)N(CCO)Cc1ccccc1,3.11
17,Cc1cc(Nc2ccccc2)n(C(=O)c2ccc(N)cc2)n1,0.56
18,O=C(NCc1ccccc1)c1onc(CSc2nc3ccccc3[nH]2)c1C(=O)NCc1ccccc1,1.52
19,COc1ccc(C(=O)NN2C(=O)C3C(c4ccccc4)C=CC(c4ccccc4)C3C2=O)cc1 (stereo unspecified),2.28
20,N#Cc1nc(Cc2cccc3ccccc23)oc1NCc1ccc2c(c1)OCO2,2.25
21,CC(C)Oc1ccc(CC(=O)NNC(=S)Nc2ccc(Br)cc2)cc1,0.68
22,Cn1nc(C(F)(F)F)c(C(=O)Nc2cccc(C(F)(F)F)c2)c1SCc1ccc(Cl)cc1,2.65
23,O=C(Oc1cccc(N2C(=O)C3C4c5ccccc5C(c5ccccc54)C3C2=O)c1)c1ccco1 (stereo unspecified),1.5
24,COc1cc(/C=N/n2c(C)n[nH]c2=S)ccc1OCc1ccccc1,-0.91
